# Assay results collected from several papers.
# Each line is one published result; the experiments were not run side by side.
# Toll-like receptor 1/2: Toll-like receptor 1/2 (Homo sapiens, UniProt O60603+Q15399)
# RORC: Nuclear receptor ROR-gamma (RORC, Homo sapiens, UniProt P51449)
Structure (SMILES),target,assay,conditions,measurement,value
CNc1ccc([N+](=O)[O-])cc1-n1cnc(-c2ccc(C3CCCCC3)cc2)c1,Toll-like receptor 1/2,"reporter gene, agonist",,EC50,0.12 µM
CC(C)C[C@H](NC(=O)[C@H](Cc1ccccc1)NC(=O)[C@@H](N)Cc1ccc(O)cc1)C(=O)N[C@@H](Cc1ccccc1)C(=O)N[C@@H](CCCNC(=N)N)C(=O)N1CCC[C@H]1C(=O)N[C@@H](CCCNC(=N)N)C(=O)N[C@@H](CC(N)=O)C(N)=O,"Neuromedin-U receptor 1 (Mus musculus, UniProt O55040)","β-arrestin recruitment, agonist",,EC50,0.0115 µM
CNc1ccc([N+](=O)[O-])cc1-n1cnc(-c2cc(F)c(F)cc2F)c1,Toll-like receptor 1/2,"reporter gene, agonist",,EC50,> 100 µM
Cc1cnc(-c2ccc(-c3ccc(NC(=O)Nc4c(F)cc(F)cc4F)cc3F)c3c2C(=O)NC3)[nH]1,"Myosin-IIIb (MYO3B, Homo sapiens, UniProt Q8WXR4)","binding, competition with immobilised ligand",,Kd,0.076 µM
CCCC[C@H](NC(=O)[C@H](CCC(N)=O)NC(=O)[C@H](CO)NC(=O)[C@H](Cc1ccccc1)NC(=O)CCCCCNC(=O)c1ccc(I)cc1)C(=O)N[C@@H](CCCBr)B(O)O,"Chymotrypsinogen A (Bos taurus, UniProt P00766)","enzyme activity, inhibitor, fluorescence",,Ki,0.653 µM
CNc1ccc([N+](=O)[O-])cc1-n1cnc(-c2ccc3ccccc3c2)c1,Toll-like receptor 1/2,"reporter gene, agonist",,EC50,0.42 µM
O=C(CCn1cc(CCN2CCN(c3cc4c(cc3F)c(=O)c(C(=O)O)cn4C3CC3)CC2)nn1)Nc1ccc(S[C@@H]2O[C@H](CO)[C@H](O)[C@H](O)[C@H]2O)cc1,"PA-I galactophilic lectin (lecA, Pseudomonas aeruginosa, UniProt Q05097)","ligand displacement, FP",,Ki,3.19 µM
O=S(=O)(c1cccc(Cl)c1)N1CCc2ccc(OCc3c(F)cccc3Cl)cc21,RORC,"ligand displacement, radioligand",,IC50,0.37 µM
CCNc1ccc([N+](=O)[O-])cc1-n1cnc(-c2ccc([N+](=O)[O-])cc2)c1,Toll-like receptor 1/2,"reporter gene, agonist",,EC50,> 100 µM
COc1ccccc1COc1ccc2c(c1)N(S(=O)(=O)c1cccc(C(F)(F)F)c1)CC2,RORC,"ligand displacement, radioligand",,IC50,0.2 µM
OC[C@@H]1[C@@H](O)[C@H](O)[C@@H](O)[C@@H]2O[C@H]12,"Beta-glucosidase (GBA2, Homo sapiens, UniProt Q9HCG7)","enzyme activity, inhibitor","pH 6, lysate",IC50,1.16 µM
O=S(=O)(c1cccc(C(F)(F)F)c1)N1CCc2ccc(OCc3c(Cl)cccc3Cl)cc21,RORC,"ligand displacement, radioligand",,IC50,0.13 µM
CCn1c(-c2nc3ccc(C(=O)N4CCCC(N)C4)cc3n2C)cc2ccccc21 (stereo not shown),"Muscarinic acetylcholine receptor M2 (CHRM2, Homo sapiens, UniProt P08172)","calcium signal, agonist",,EC50,> 15.8 µM
